In ChEMBL document CHEMBL1154090, “Synthesis, spectral and biological evaluation of some new thiazolidinones and thiazoles based on t-3-alkyl-r-2,c-6-diarylpiperidin-4-ones” (2009):
≈ marks a conversion by molar mass, not a printed value.

What was measured:
[1] = system: Staphylococcus aureus; experiment: Ratio of ciprofloxacin MIC to drug MIC for Staphylococcus aureus; assay type: functional
[2] = system: Mycobacterium tuberculosis; experiment: Antimycobacterial activity against Mycobacterium tuberculosis H37Rv ATCC 27294 by BACTEC radiometric respiratory technique; assay type: functional
Summary of the method: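 Compounds prepared as DMSO solutions and tested over 256 to 1 µg/ml, with isoniazid and rifampicin as reference drugs.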

[3] = system: Staphylococcus aureus; experiment: Antibacterial activity against Staphylococcus aureus by broth microdilution method; assay type: functional
[4] = system: Escherichia coli; experiment: Antibacterial activity against Escherichia coli by broth microdilution method; assay type: functional
[5] = system: Klebsiella pneumoniae; experiment: Antibacterial activity against Klebsiella pneumoniae by broth microdilution method; assay type: functional
[6] = system: Candida albicans; experiment: Antifungal activity against Candida albicans by broth microdilution method; assay type: functional
[7] = system: Aspergillus flavus; experiment: Antifungal activity against Aspergillus flavus by broth microdilution method; assay type: functional
[8] = system: Mycobacterium tuberculosis; experiment: Ratio of isoniazid MIC to drug MIC for Mycobacterium tuberculosis H37Rv ATCC 27294; assay type: functional
[9] = system: Mycobacterium tuberculosis; experiment: Ratio of rifampicin MIC to drug MIC for Mycobacterium tuberculosis H37Rv ATCC 27294; assay type: functional
[10] = system: Klebsiella pneumoniae; experiment: Ratio of ciprofloxacin MIC to drug MIC for Klebsiella pneumoniae; assay type: functional
[11] = system: Rhizopus sp; experiment: Antifungal activity against Rhizopus sp. by broth microdilution method
[12] = system: Rhizopus; experiment: Ratio of amphotericin B MIC to drug MIC for Rhizopus sp.; assay type: functional

Structure (SMILES)	Ratio [1]	MIC [2]	MIC [3]	MIC [4]	MIC [5]	MIC [6]	MIC [7]	Ratio [8]	Ratio [9]	Ratio [10]	MIC [11]	Ratio [12]
CC1/C(=N/N=C2\NC(=O)CS2)CC(c2ccc(F)cc2)NC1c1ccc(F)cc1 (stereo not given)	1	128 µg/mL (≈ 309 µM)	4 µg/mL (≈ 9.65 µM)	32 µg/mL (≈ 77.2 µM)	4 µg/mL (≈ 9.65 µM)	16 µg/mL (≈ 38.6 µM)	8 µg/mL (≈ 19.3 µM)	0.19	25	2	16 µg/mL (≈ 38.6 µM)	
COc1ccc(C2C/C(=N\N=C3/NC(=O)CS3)C(C)C(c3ccc(OC)cc3)N2)cc1 (stereo not given)		32 µg/mL (≈ 73 µM)	32 µg/mL (≈ 73 µM)	32 µg/mL (≈ 73 µM)	64 µg/mL (≈ 146 µM)	64 µg/mL (≈ 146 µM)	128 µg/mL (≈ 292 µM)	0.78	100		128 µg/mL (≈ 292 µM)	
CCOC(=O)Cc1csc(N/N=C2\CC(c3ccc(Cl)cc3)NC(c3ccc(Cl)cc3)C2C)n1 (stereo not given)		> 256 µg/mL	32 µg/mL (≈ 61.8 µM)	64 µg/mL (≈ 124 µM)	128 µg/mL (≈ 247 µM)	> 256 µg/mL	64 µg/mL (≈ 124 µM)				128 µg/mL (≈ 247 µM)	
CCOC(=O)Cc1csc(N/N=C2\CC(c3ccc(C)cc3)NC(c3ccc(C)cc3)C2C)n1 (stereo not given)		> 256 µg/mL	> 256 µg/mL	128 µg/mL (≈ 269 µM)	256 µg/mL (≈ 537 µM)	> 256 µg/mL	> 256 µg/mL				128 µg/mL (≈ 269 µM)	
CCOC(=O)Cc1csc(N/N=C2\CC(c3ccccc3)NC(c3ccccc3)C2C)n1 (stereo not given)		64 µg/mL (≈ 143 µM)	> 256 µg/mL	128 µg/mL (≈ 285 µM)	> 256 µg/mL	> 256 µg/mL	256 µg/mL (≈ 571 µM)	0.39	50		> 256 µg/mL	
NNC(=O)c1ccncc1 [ISONIAZID]		0.25 µg/mL (≈ 1.82 µM)										
O=C(O)c1cn(C2CC2)c2cc(N3CCNCC3)c(F)cc2c1=O [CIPROFLOXACIN]			8 µg/mL (≈ 24.1 µM)		16 µg/mL (≈ 48.3 µM)							
CC1/C(=N/N=C2\NC(=O)CS2)CC(c2ccc(Br)cc2)NC1c1ccc(Br)cc1 (stereo not given)		16 µg/mL (≈ 29.8 µM)	8 µg/mL (≈ 14.9 µM)	16 µg/mL (≈ 29.8 µM)	8 µg/mL (≈ 14.9 µM)	64 µg/mL (≈ 119 µM)	32 µg/mL (≈ 59.7 µM)	1.56	200		16 µg/mL (≈ 29.8 µM)	
CO[C@H]1/C=C/O[C@@]2(C)Oc3c(C)c(O)c4c(O)c(c(/C=N/N5CCN(C)CC5)c(O)c4c3C2=O)NC(=O)/C(C)=C\C=C\[C@H](C)[C@H](O)[C@@H](C)[C@@H](O)[C@@H](C)[C@H](OC(C)=O)[C@@H]1C [RIFAMPIN]		32 µg/mL (≈ 38.9 µM)										
CCOC(=O)Cc1csc(N/N=C2\CC(c3ccc(Br)cc3)NC(c3ccc(Br)cc3)C2C)n1 (stereo not given)		> 256 µg/mL	16 µg/mL (≈ 26.4 µM)	4 µg/mL (≈ 6.6 µM)	8 µg/mL (≈ 13.2 µM)	8 µg/mL (≈ 13.2 µM)	32 µg/mL (≈ 52.8 µM)				256 µg/mL (≈ 422 µM)	
CCOC(=O)Cc1csc(N/N=C2\CC(c3ccccc3)N(C)C(c3ccccc3)C2C)n1 (stereo not given)		16 µg/mL (≈ 34.6 µM)	16 µg/mL (≈ 34.6 µM)	128 µg/mL (≈ 277 µM)	32 µg/mL (≈ 69.2 µM)	256 µg/mL (≈ 553 µM)	64 µg/mL (≈ 138 µM)	1.56	200		8 µg/mL (≈ 17.3 µM)	1
CCOC(=O)Cc1csc(N/N=C2\CC(c3ccccc3)NC(c3ccccc3)C2CC)n1 (stereo not given)		> 256 µg/mL	128 µg/mL (≈ 277 µM)	> 256 µg/mL	> 256 µg/mL	> 256 µg/mL	> 256 µg/mL				256 µg/mL (≈ 553 µM)	
C[C@@H]1[C@H](O)[C@@H](C)/C=C/C=C/C=C/C=C/C=C/C=C/C=C/[C@H](O[C@@H]2O[C@H](C)[C@@H](O)[C@H](N)[C@@H]2O)C[C@@H]2O[C@](O)(C[C@@H](O)C[C@@H](O)[C@H](O)CC[C@@H](O)C[C@@H](O)CC(=O)O[C@H]1C)C[C@H](O)[C@H]2C(=O)O [AMPHOTERICIN B]						8 µg/mL (≈ 8.66 µM)	8 µg/mL (≈ 8.66 µM)				16 µg/mL (≈ 17.3 µM)	
CC1/C(=N/N=C2\NC(=O)CS2)CC(c2ccccc2)N(C)C1c1ccccc1 (stereo not given)		16 µg/mL (≈ 40.8 µM)	16 µg/mL (≈ 40.8 µM)	128 µg/mL (≈ 326 µM)	64 µg/mL (≈ 163 µM)	64 µg/mL (≈ 163 µM)	64 µg/mL (≈ 163 µM)	1.56	200		8 µg/mL (≈ 20.4 µM)	1
CCC1/C(=N/N=C2\NC(=O)CS2)CC(c2ccccc2)NC1c1ccccc1 (stereo not given)		> 256 µg/mL	128 µg/mL (≈ 326 µM)	> 256 µg/mL	> 256 µg/mL	256 µg/mL (≈ 652 µM)	> 256 µg/mL				> 256 µg/mL	
CCOC(=O)Cc1csc(N/N=C2\CC(c3ccc(OC)cc3)NC(c3ccc(OC)cc3)C2C)n1 (stereo not given)		16 µg/mL (≈ 31.5 µM)	64 µg/mL (≈ 126 µM)	128 µg/mL (≈ 252 µM)	256 µg/mL (≈ 503 µM)	> 256 µg/mL	> 256 µg/mL	1.56	200		256 µg/mL (≈ 503 µM)	
CCOC(=O)Cc1csc(N/N=C2\CC(c3ccc(F)cc3)NC(c3ccc(F)cc3)C2C)n1 (stereo not given)		16 µg/mL (≈ 33 µM)	16 µg/mL (≈ 33 µM)	32 µg/mL (≈ 66 µM)	64 µg/mL (≈ 132 µM)	128 µg/mL (≈ 264 µM)	32 µg/mL (≈ 66 µM)	1.56	200		16 µg/mL (≈ 33 µM)	
CC1/C(=N/N=C2\NC(=O)CS2)CC(c2ccccc2)NC1c1ccccc1 (stereo not given)		64 µg/mL (≈ 169 µM)	64 µg/mL (≈ 169 µM)	256 µg/mL (≈ 676 µM)	64 µg/mL (≈ 169 µM)	> 256 µg/mL	64 µg/mL (≈ 169 µM)	0.39	50		> 256 µg/mL	
Cc1ccc(C2C/C(=N\N=C3/NC(=O)CS3)C(C)C(c3ccc(C)cc3)N2)cc1 (stereo not given)		64 µg/mL (≈ 157 µM)	64 µg/mL (≈ 157 µM)	128 µg/mL (≈ 315 µM)	256 µg/mL (≈ 630 µM)	> 256 µg/mL	128 µg/mL (≈ 315 µM)	0.39	50		256 µg/mL (≈ 630 µM)	
CC1/C(=N/N=C2\NC(=O)CS2)CC(c2ccc(Cl)cc2)NC1c1ccc(Cl)cc1 (stereo not given)		16 µg/mL (≈ 35.8 µM)	8 µg/mL (≈ 17.9 µM)	128 µg/mL (≈ 286 µM)	128 µg/mL (≈ 286 µM)	128 µg/mL (≈ 286 µM)	128 µg/mL (≈ 286 µM)	1.56	200		256 µg/mL (≈ 572 µM)	
